Test results published in article PMC2939729 (Cancer cell, 2010).

Columns and labels:
PLK4 = target: T1, PLK4 (Homo sapiens, UniProt O00444); test: in vitro ATP-site competition binding assay, panel of 402 kinases; conditions: 10 μM inhibitor
T1 sequence (O00444 1-970): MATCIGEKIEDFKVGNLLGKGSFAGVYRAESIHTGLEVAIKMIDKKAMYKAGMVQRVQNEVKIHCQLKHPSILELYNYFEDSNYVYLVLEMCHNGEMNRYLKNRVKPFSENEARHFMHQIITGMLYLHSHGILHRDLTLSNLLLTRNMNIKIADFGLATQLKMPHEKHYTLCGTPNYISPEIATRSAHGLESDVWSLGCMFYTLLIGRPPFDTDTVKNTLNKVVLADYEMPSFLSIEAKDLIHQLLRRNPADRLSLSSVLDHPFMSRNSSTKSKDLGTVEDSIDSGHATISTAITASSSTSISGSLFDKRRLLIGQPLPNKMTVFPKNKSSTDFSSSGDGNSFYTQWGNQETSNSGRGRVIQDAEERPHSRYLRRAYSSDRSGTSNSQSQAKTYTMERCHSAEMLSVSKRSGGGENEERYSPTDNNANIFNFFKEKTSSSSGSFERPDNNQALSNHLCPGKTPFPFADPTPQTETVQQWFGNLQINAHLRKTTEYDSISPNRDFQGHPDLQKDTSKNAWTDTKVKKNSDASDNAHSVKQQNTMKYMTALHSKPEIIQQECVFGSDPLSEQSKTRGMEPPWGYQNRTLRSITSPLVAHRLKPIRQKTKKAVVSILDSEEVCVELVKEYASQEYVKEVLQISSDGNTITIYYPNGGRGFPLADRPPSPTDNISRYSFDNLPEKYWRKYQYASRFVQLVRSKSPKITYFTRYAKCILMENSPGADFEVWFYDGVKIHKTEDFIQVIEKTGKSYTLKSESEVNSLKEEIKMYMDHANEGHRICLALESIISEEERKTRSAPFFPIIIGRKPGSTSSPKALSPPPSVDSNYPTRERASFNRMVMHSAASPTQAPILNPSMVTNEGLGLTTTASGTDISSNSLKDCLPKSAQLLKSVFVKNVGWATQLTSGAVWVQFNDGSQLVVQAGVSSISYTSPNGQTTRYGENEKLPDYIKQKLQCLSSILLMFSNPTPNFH

TNK1 [1] = target: T2, TNK1 (Homo sapiens, UniProt Q13470); test: Inhibitory effect on TNK1 in vitro and in vivo
T2 sequence (Q13470 1-666): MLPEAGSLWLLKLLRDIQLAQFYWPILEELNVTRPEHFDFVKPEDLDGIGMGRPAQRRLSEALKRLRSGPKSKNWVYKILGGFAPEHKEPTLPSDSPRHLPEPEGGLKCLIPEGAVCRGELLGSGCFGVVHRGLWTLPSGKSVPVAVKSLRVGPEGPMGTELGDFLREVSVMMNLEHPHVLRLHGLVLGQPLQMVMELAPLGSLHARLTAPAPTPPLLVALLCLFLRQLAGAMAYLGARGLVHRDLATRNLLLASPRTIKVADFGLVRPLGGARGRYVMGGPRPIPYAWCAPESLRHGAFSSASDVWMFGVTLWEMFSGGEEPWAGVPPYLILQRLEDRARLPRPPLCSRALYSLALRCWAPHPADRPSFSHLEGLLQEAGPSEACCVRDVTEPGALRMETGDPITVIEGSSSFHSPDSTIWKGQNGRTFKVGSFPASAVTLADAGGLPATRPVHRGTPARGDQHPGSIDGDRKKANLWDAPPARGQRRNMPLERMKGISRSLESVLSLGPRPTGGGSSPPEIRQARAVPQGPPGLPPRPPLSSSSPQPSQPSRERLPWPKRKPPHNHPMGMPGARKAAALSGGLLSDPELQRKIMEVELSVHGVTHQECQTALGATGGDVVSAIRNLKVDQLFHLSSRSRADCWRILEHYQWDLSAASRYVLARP

BMK1 = BMK1 (Homo sapiens, UniProt Q13164); test: A549 xenograft: BMK1 activation and p21 in tumor homogenates; format: in vivo; conditions: Nod/Scid mice, 50 mg/kg twice a day, 2 days
BMK1, sequence (Q13164 whole entry): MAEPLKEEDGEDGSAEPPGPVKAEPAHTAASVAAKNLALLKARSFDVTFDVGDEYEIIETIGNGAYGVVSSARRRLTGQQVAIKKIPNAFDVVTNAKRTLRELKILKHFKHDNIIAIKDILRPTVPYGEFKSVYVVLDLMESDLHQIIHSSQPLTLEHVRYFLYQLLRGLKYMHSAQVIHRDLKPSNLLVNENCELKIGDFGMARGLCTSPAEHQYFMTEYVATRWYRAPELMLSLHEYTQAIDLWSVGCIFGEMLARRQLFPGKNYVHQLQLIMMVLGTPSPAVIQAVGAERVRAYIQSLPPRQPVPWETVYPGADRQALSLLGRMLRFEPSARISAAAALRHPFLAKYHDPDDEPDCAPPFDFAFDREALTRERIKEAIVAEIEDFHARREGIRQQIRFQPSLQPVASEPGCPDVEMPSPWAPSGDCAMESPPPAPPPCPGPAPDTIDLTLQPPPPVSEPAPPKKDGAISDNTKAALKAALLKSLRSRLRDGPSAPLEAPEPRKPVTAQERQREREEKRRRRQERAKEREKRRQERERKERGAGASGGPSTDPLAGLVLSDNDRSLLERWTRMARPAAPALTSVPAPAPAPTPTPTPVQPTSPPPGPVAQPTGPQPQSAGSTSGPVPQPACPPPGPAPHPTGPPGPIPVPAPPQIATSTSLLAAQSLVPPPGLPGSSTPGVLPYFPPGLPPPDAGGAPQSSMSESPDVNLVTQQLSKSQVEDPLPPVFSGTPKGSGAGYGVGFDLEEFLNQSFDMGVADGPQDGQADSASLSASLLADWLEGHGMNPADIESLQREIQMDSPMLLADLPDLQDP

[2] = tested on: BMK1-dependent transactivating activity of MEF2C; test: Trans-reporter assay of BMK1-dependent MEF2C transactivating activity in HEK293; format: cell-based; conditions: HEK293, 5 μM for 16 hr, luciferase
[3] = tested on: xenografted human (HeLa) or syngeneic mouse (LL/2) tumors; test: In vivo tumorigenesis experiments; design: species or system mice
Outline: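 Tumour cells in DMEM were injected s.c. into the right flank of 6-week-old mice: HeLa at 5 × 10^5 into Nod/Scid mice, or LL/2 at 1 × 10^6 into C57Bl/6 mice. Groups of 6 received 50 mg/kg i.p. twice daily, starting day 1, 7 or 14 (HeLa, to day 28) or day 1, 7 or 10 (LL/2, to day 17). Controls received carrier solution. Tumours were measured by caliper every 2–3 days, volume = L × W² × 0.52. BrdU was detected in tumour sections with anti-BrdU antibody, DAPI counterstain (6 mice, 9 slices). Student's t test was used.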

[4] = tested on: basic fibroblast growth factor (bFGF) induced angiogenesis; test: bFGF-induced angiogenesis in Matrigel plugs; format: in vivo; conditions: mice, Matrigel with 400 ng/mL bFGF, treated for 6 days
Outline: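 Mice were implanted with Matrigel containing 400 ng/mL bFGF and treated with test compound or vehicle for 6 days, starting the next day. Plugs were harvested, sectioned and stained with Masson's trichrome (6 mice, 9 slices), and plug hemoglobin content was measured. Student's t test was used.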

TNK1 [5] = target: T2, TNK1; test: in vitro ATP-site competition binding assay, panel of 402 kinases; conditions: 10 μM inhibitor

CCOc1cc(N2CCC(O)CC2)ccc1Nc1ncc2c(n1)N(C)c1ccccc1C(=O)N2C [XMD8-92]
displacement by XMD8-92 (PLK4): greater than 90%
inhibitory effect on TNK1 (TNK1 [1]): no significant inhibitory effect
BMK1 activation in tumors (BMK1): effectively inhibit
p21 expression in tumors (BMK1): induce
BMK1-dependent transactivating activity of MEF2C [2]: dramatically reduced
incorporation of BrdU during tumor cell division ([3]; HeLa or LL/2 tumor sections, immuno-staining): effectively inhibited
inhibition of tumor growth ([3]; mice, 50 mg/kg twice a day intraperitoneally): 95%
side effects to the animals ([3]; tumor-bearing mice, 50 mg/kg twice a day intraperitoneally): without obvious side effects
bFGF induced angiogenesis in Matrigel plugs [4]: significantly inhibits
displacement by XMD8-92 (TNK1 [5]): greater than 90%
